Experiments:
rhinovirus A1B = test: Antiviral activity against HRV 1B infected in human HeLa cells after 72 hrs by plaque reduction assay; assay type: functional, cell-based
Summary of the method: (§1)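 Plaque reduction in HeLa monolayers infected with virus giving about 100 plaques per well. Compound tested dose-dependently starting from the maximum non-cytotoxic concentration, with ethanol stocks diluted in medium just before use. Where 50% is not reached, percent inhibition at MNCC is given. Two independent assays in triplicate, mean ± SD.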

[1] = Cytotoxicity against human HeLa cells assessed as reduction in cell viability by XTT assay; assay type: cell-based
Summary of the method: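 HeLa cytotoxicity by XTT colorimetric assay plus microscopy after 3 days at 37 °C. MNCC is the highest concentration leaving morphology and viability of all cells unaffected. Two independent assays in triplicate.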

[2] = Cytotoxicity against human HeLa cells assessed as changes in morphology after 3 days by microscopic method; assay type: cell-based; conditions: read-out: MNCC
Summary of the method: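 HeLa cytotoxicity by XTT colorimetric assay plus microscopy after 3 days at 37 °C. MNCC is the highest concentration leaving morphology and viability of all cells unaffected. CC50 is the dose reducing viability by 50% of untreated controls. Two independent assays in triplicate.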

rhinovirus B14 [3] = test: Antiviral activity against HRV 14 infected in human HeLa cells after 72 hrs by plaque reduction assay; assay type: functional, cell-based
Summary of the method: as §1, with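 “use. IC50 is the dose cutting plaque number by 50%, read from log concentration versus percent plaque reduction.” for “use.”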

[4] = Selectivity index, ratio of CC50 for human HeLa cells to IC50 for HRV 1B infected in human HeLa cells
Summary of the method: (§2)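 Selectivity index is CC50 (XTT, HeLa) divided by IC50 from HeLa plaque reduction against the stated serotype.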

rhinovirus B14 [5] = test: Antiviral activity against HRV 14 infected in human HeLa cells at MNCC after 72 hrs by plaque reduction assay relative to control; assay type: functional; parameters: scale not given: the % may be the effect or the level left
Summary of the method: as §1, with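 “use. IC50 is the dose cutting plaque number by 50%, read from log concentration versus percent plaque reduction.” for “use.”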

[6] = Selectivity index, ratio of CC50 for human HeLa cells to IC50 for HRV 14 infected in human HeLa cells; summary of the method: as §2
[7] = Rhinovirus A, HeLa, 72 h, read-out: IC50
[8] = Rhinovirus B, HeLa, 72 h, read-out: IC50

Row | Compound | IC50 (rhinovirus A1B; hela) | IC50 (rhinovirus B14 [3]; hela) | IC50 (rhinovirus A1B; [7]) [µM] | IC50 (rhinovirus B14 [3]; [8]) [µM] | CC50 [1] [µM] | MNTC at 72 h [2] [µM] | Activity (rhinovirus A1B) | Ratio CC50/IC50 [4] | Activity (rhinovirus B14 [5]) [%] | Activity (rhinovirus B14 [3]) | Ratio CC50/IC50 [6]
1 | C/C(=C\c1ccccc1)C1=Cc2ccccc2OC1 | Not Active | Not Active | – | – | 25 | 12.5 | – | – | – | – | –
2 | c1ccc(CCCC2COc3ccccc3C2)cc1 (configuration not stated) | – | – | 9.59 | > 100 | 200 | 100 | Dose-dependent effect | 20.85 | 37 | Dose-dependent effect | –
3 | C1=C(CCCc2ccccc2)COc2ccccc21 | – | – | 2.37 | 40.5 | 200 | 100 | Dose-dependent effect | 84.39 | – | Dose-dependent effect | 4.94
4 | c1ccc(CCCCCC2COc3ccccc3C2)cc1 (configuration not stated) | – | – | 4.74 | 33 | 200 | 100 | Dose-dependent effect | 42.19 | – | Dose-dependent effect | 6.05
5 | O=C(/C=C/C1=Cc2ccccc2OC1)c1ccccc1 | Not Active | – | – | – | 50 | 25 | – | – | – | – | –

Continued, in another order:

Row | IC50 (rhinovirus A1B; hela) | IC50 (rhinovirus B14 [3]; hela) | IC50 (rhinovirus A1B; [7]) [µM] | IC50 (rhinovirus B14 [3]; [8]) [µM] | Compound | CC50 [1] [µM] | MNTC at 72 h [2] [µM] | Activity (rhinovirus A1B) | Ratio CC50/IC50 [4] | Activity (rhinovirus B14 [5]) [%] | Activity (rhinovirus B14 [3]) | Ratio CC50/IC50 [6]
6 | – | – | 0.49 | > 3.12 | c1ccc(CCC2COc3ccccc3C2)cc1 (configuration not stated) | 6.25 | 3.12 | Dose-dependent effect | 12.75 | 16 | Dose-dependent effect | –
7 | – | – | 1.79 | 25 | Clc1ccc2c(c1)CC(CCCc1ccccc1)CO2 (configuration not stated) | 200 | 100 | Dose-dependent effect | 111.73 | – | Dose-dependent effect | 8
8 | – | – | 0.71 | > 50 | c1ccc(CCCCC2COc3ccccc3C2)cc1 (configuration not stated) | 100 | 50 | Dose-dependent effect | 140.84 | 25 | Dose-dependent effect | –
9 | – | – | 0.54 | 12.7 | C1=C(CCCCc2ccccc2)COc2ccccc21 | 100 | 50 | Dose-dependent effect | 185.18 | – | Dose-dependent effect | 7.87
10 | – | – | 0.56 | 30 | Clc1ccc(CCCC2COc3ccc(Cl)cc3C2)cc1 (configuration not stated) | 200 | 100 | Dose-dependent effect | 357.14 | – | Dose-dependent effect | 6.67
11 | – | – | 0.56 | > 50 | C1=C(CCCCCc2ccccc2)COc2ccccc21 | 100 | 50 | Dose-dependent effect | 178.57 | 37 | Dose-dependent effect | –
12 | – | – | 0.48 | > 25 | C1=C(CCc2ccccc2)COc2ccccc21 | 50 | 25 | Dose-dependent effect | 104.17 | 26 | Dose-dependent effect | –

— ChEMBL document CHEMBL4004869, “3-Phenylalkyl-2H-chromenes and -chromans as novel rhinovirus infection inhibitors” (Bioorg Med Chem, 2017)
